Laboratory results from ChEMBL document CHEMBL4811241, “Revisiting Pyrazolo[3,4-d]pyrimidine Nucleosides as Anti-Trypanosoma cruzi and Antileishmanial Agents” (J Med Chem, 2021).
Calls of active or inactive are those of the source. No cut-off for these calls is given here.

Experiments:
Trypanosoma cruzi [1] = assay: Antitrypanosomal activity against Trypanosoma cruzi strain Y bloodstream trypomastigotes infected in Swiss Webster mouse assessed as reduction in parasitemia at 100 mg/kg, po qd for 5 days treatment started at 6 days post-infection and measured at 8 days post-infection by light microscopic analysis; format: functional, organism-based; details: time 2.0 day
Summary of the method: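 Male Swiss Webster mice, 18–20 g, six per group; only mice with detectable parasitemia treated. Oral gavage for 5 consecutive days (6–10 dpi); test compound given b.i.d. in 10% Tween 80, benznidazole once daily, formulations freshly prepared. Parasitemia counted by light microscopy in 5 μL blood; mortality checked daily to 34 dpi.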

[2] = Toxicity in Swiss webster mouse infected with Trypanosoma cruzi Y trypomastigotes assessed as animal survival at 10 mg/kg, po qd for 5 days treatment started at 6 days post-infection and measured at 34 days post-infection; format: organism-based; details: in vivo, 696 h, time 29 day
Summary of the method: (§1)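 Male Swiss Webster mice (18−20 g, 4−5 weeks) were infected i.p. with 10⁴ Y-strain bloodstream trypomastigotes from a donor mouse. Only mice with detectable parasitemia were treated, in groups of six. Oral gavage was given on days 6–10 post-infection, b.i.d. or q.d. as listed, in 10% Tween 80 vehicle, freshly prepared. Infected vehicle controls were included. Mortality was checked daily to 34 dpi as cumulative percentage.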

[3] = Toxicity in Swiss webster mouse infected with Trypanosoma cruzi Y trypomastigotes assessed as animal survival at 100 mg/kg, po qd for 5 days treatment started at 6 days post-infection and measured at 34 days post-infection; format: organism-based; details: in vivo, time 29 day; summary of the method: as §1
Trypanosoma cruzi [4] = assay: Antitrypanosomal activity against nifurtimox-sensitive Trypanosoma cruzi Tulahuen CL2 infected in Swiss mouse peritoneal macrophages assessed as inhibition of parasite growth measured after 7 days by spectrophotometric analysis; format: functional, organism-based; details: Tulahuen CL2, Peritoneal macrophage, 168 h
[5] = test system: Trypanosoma brucei rhodesiense; assay: Antitrypanosomal activity against Trypanosoma brucei rhodesiense STIB900 measured after 6 hrs by alamar blue dye based fluorimetry analysis; format: functional, organism-based; details: STIB900, 6 h
Trypanosoma cruzi [6] = assay: Antitrypanosomal activity against nifurtimox-sensitive Trypanosoma cruzi Tulahuen CL2 infected in human MRC-5 SV2 cells assessed as inhibition of parasite growth measured after 7 days by spectrophotometric analysis; format: functional, organism-based; details: Tulahuen CL2, MRC-5 SV2, 168 h
[7] = Cytotoxicity against human MRC-5 SV2 cells assessed as reduction in cell growth measured after 3 days by resazurin dye based fluorometric analysis; details: time 3 day
[8] = Selectivity index, ratio of CC50 for human MRC-5 SV2 cells to IC50 for antitrypanosomal activity against nifurtimox-sensitive Trypanosoma cruzi Tulahuen CL2 infected in human MRC-5 SV2 cells; format: toxicity, cell-based; details: read-out: Ratio CC50/IC50
Summary of the method: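 Ratio of MRC-5SV2 CC50 (3-day resazurin assay) to IC50 against T. cruzi amastigotes in MRC-5SV2 cells (7-day CPRG assay).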

Leishmania infantum = assay: Antileishmanial activity against amastigote form of Leishmania infantum MHOM/MA(BE)/67 infected in Swiss mouse peritoneal macrophages assessed as reduction in parasite growth treated at 2 hrs post-infection and measured after 5 days by Giemsa staining based microscopic analysis; format: functional, organism-based; details: MHOM/MA(BE)/67, Peritoneal macrophage
Summary of the method: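 Swiss mouse peritoneal macrophages, harvested after 2-day potato-starch stimulation, infected 48 h after plating; compounds added 2 h post-infection.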

[9] = Cytotoxicity against Swiss mouse peritoneal macrophages assessed as cell detachment, lysis and granulation measured after 5 days by microscopic analysis; format: cell-based, Peritoneal macrophage; details: time 5 day
Summary of the method: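 Scored within the Leishmania macrophage assay over 5 days: detachment, lysis and granulation judged semi-quantitatively by microscopy across at least 500 cells. CC50 derived from % reduction in normal cells versus untreated wells.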

[10] = Selectivity index, ratio of CC50 for Swiss mouse peritoneal macrophages to IC50 for antileishmanial activity against amastigote form of Leishmania infantum MHOM/MA(BE)/67 infected in Swiss mouse peritoneal macrophages; format: toxicity; details: read-out: Ratio CC50/IC50
Summary of the method: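 Ratio of macrophage CC50 to L. infantum amastigote IC50, both taken from the same 5-day macrophage assay.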

Trypanosoma cruzi [11] = assay: Antitrypanosomal activity against Trypanosoma cruzi Y bloodstream trypomastigotes assessed as inhibition of parasite growth incubated for 24 hrs by light microscopy; format: functional, organism-based
Trypanosoma cruzi [12] = assay: Antitrypanosomal activity against intracellular amastigote form of Trypanosoma cruzi Y infected in Swiss Webster mouse cardiomyocytes assessed as inhibition of parasite growth incubated for 48 hrs by Giemsa staining based microscopic analysis; format: functional, organism-based; details: Cardiac muscle cell
Summary of the method: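 Primary 2D mouse embryo cardiac cell cultures, infected for 24 h, then washed and exposed for 48 h at 37 °C to a serial dilution. Cells fixed and stained with Giemsa; infected cells and parasites per infected cell scored in 200 host cells. Activity expressed from the inhibition index; two independent experiments run in duplicate.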

[13] = Cytotoxicity against Swiss Webster mouse 2D cardiomyocytes assessed as reduction in cell viability measured after 48 hrs by PrestoBlue assay; parameters: species or system Cardiac Muscle Cell; details: read-out: LC50
Summary of the method: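 Mouse embryo heart cells as monolayer (2D) or 3D aggregates (25 × 10³ cells/well on 1% agarose). Uninfected cultures exposed 48 h to rising concentrations. Morphology checked by light microscopy; viability read by PrestoBlue; CC₅₀ determined.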

Structure (SMILES) | EC50 [5] [nM] | IC50 (Trypanosoma cruzi [6]) [nM] | CC50 at 72 h [7] [nM] | selectivity ratio [8] | IC50 (Leishmania infantum) [nM] | CC50 at 120 h [9] [nM] | selectivity ratio [10] | further results
O=C(Cn1ccnc1[N+](=O)[O-])NCc1ccccc1 [BENZNIDAZOLE] | – | – | – | – | – | – | – | Activity (Trypanosoma cruzi [1]): Active; Activity [2]: Non-Toxic; survival at 696 h [3]: 100%; IC50 (Trypanosoma cruzi [4]): 1960 nM
Nc1ncnc2c1ccn2[C@@H]1O[C@H](CO)[C@@H](O)[C@H]1O [TUBERCIDIN] | 36 | – | – | – | – | – | – | –
Nc1ncnc2c1cnn2[C@@H]1O[C@H](CO)[C@@H](O)[C@H]1O | – | 290 | > 64000 | > 219 | 1060 | > 64000 | > 60 | IC50 (Trypanosoma cruzi [11]): > 81000 nM; IC50 (Trypanosoma cruzi [12]): 2460 nM; CC50 at 48 h [13]: > 500000 nM
Nc1ncnc2c1ccn2[C@@H]1O[C@H](CO)C[C@H]1O | 0.52 | – | – | – | – | – | – | –
NCc1nn([C@@H]2O[C@H](CO)[C@@H](O)[C@H]2O)c2ncnc(N)c12 | – | 11100 | 59300 | 5 | 2000 | 8000 | 4 | –
